Laboratory results as given in paper PMC4122542 (Journal of medicinal chemistry, 2008).

Columns and labels:
RG2 cells [1] = experiment: MTT cytotoxicity assay in wild-type cells; assay type: cell-based, Rat
Method in brief: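 Non-transduced rat glioma RG2 cells were grown in DMEM with 10% FBS and 1% penicillin/streptomycin at 37 °C under 5% CO2, then seeded at 1.5 × 10^3 cells/well and incubated overnight. Test compound was applied at 0.001–1000 μmol/L in quadruplicate for 72 h at 37 °C. MTT (1 mg/mL) was added for 3 h, and formazan was dissolved in DMSO. A490 (650 nm reference) was blank-subtracted and growth expressed as % of untreated control.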

[2] = cited from earlier work
[3] = normal mice; cited from earlier work
RG2TK+ cells = experiment: In vitro cell uptake of radiolabeled nucleosides in HSV1-tk expressing cells; assay type: cell-based, Rat; conditions: 2 h incubation, % of total radioactivity per 10^6 cells
RG2 cells [4] = experiment: In vitro cell uptake of radiolabeled nucleosides in non-transduced control cells; assay type: cell-based, Rat; conditions: 2 h incubation, % of total radioactivity per 10^6 cells, wild-type RG2 cells

O=c1[nH]c(=O)n([C@@H]2O[C@H](CO)[C@@H](O)[C@@H]2F)cc1I [FIAU]
Cytotoxicity to RG2 cells (in words) (RG2 cells [1]): moderately toxic to RG2 cells | Diffusion across the intact BBB [2]: does not diffuse across the intact BBB

O=c1[nH]c(=O)n([C@@H]2O[C@H](CO)[C@@H](O)[C@H]2F)cc1/C=C/[123I] [[^123I]IVFRU]
Brain uptake [3]: very low brain uptake

O=c1[nH]c(=O)n([C@@H]2O[C@H](CO)[C@@H](O)[C@@H]2F)cc1[125I] [[^125I]FIAU, 2′-fluoro-2′-deoxy-5-[^125I]iodo-1-β-D-arabinofuranosyluracil]
% Uptake per 10^6 Cells, RG2TK+ (RG2TK+ cells): 29.4 % per 10^6 cells | % Uptake per 10^6 Cells, RG2 (RG2 cells [4]): 3.44 % per 10^6 cells

O=c1[nH]c(=O)n([C@@H]2O[C@H](CO)[C@@H](O)[C@@H]2F)cc1/C=C/[123I] [[^123I]IVFAU]
Brain uptake [3]: very low brain uptake

O=c1[nH]c(=O)n([C@H]2C[C@H](O)[C@@H](CO)O2)cc1CCC[18F] [[^18F]FPrDU]
% Uptake per 10^6 Cells, RG2TK+ (RG2TK+ cells): 8.4 % per 10^6 cells

Nc1nc(O)c2ncn(COC(CO)CO)c2n1 [GCV, ganciclovir]
Cytotoxicity to RG2 cells (in words) (RG2 cells [1]): not active against RG2 cells

O=c1[nH]c(=O)n([C@@H]2O[C@H](CO)[C@@H](O)[C@@H]2F)cc1CCCC[18F] [[^18F]FFBuAU]
% Uptake per 10^6 Cells, RG2 (RG2 cells [4]): 0.66 % per 10^6 cells

O=c1[nH]c(=O)n([C@H]2C[C@H](O)[C@@H](CO)O2)cc1CCCCC[18F] [[^18F]FPeDU]
% Uptake per 10^6 Cells, RG2 (RG2 cells [4]): 0.23 % per 10^6 cells
